ChEMBL document CHEMBL4406851, “Design, synthesis and biological evaluation of cinnamic acid derivatives with synergetic neuroprotection and angiogenesis effect” (Eur J Med Chem, 2019)

How the values were obtained:
SH-SY5Y = assay: Neuroprotective activity against H2O2-induced cell damage in human SH-SY5Y cells assessed as increase in cell viability preincubated for 24 hrs followed by H2O2 addition and measured after 4 hrs by MTT assay; type: functional, cell-based
How it was run: (§1)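 Cells at 3.5×10^4 cells/mL in 96-well plates were grown 24 h (37 °C, 5% CO2). Test agent was added at five concentrations for 24 h, then H2O2 (4.8 mM stock) to model and drug wells. After PBS washes, MTT (5 mg/mL) was added for 4 h, formazan was dissolved in DMSO and OD was read at 550 nm. Proliferation rate = (drug − injury OD)/(control − injury OD). EC50 came from a formula using maximum concentration and summed, maximal and minimal rates.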

[1] = Neuroprotective activity against H2O2-induced cell damage in human HBMEC2 cells assessed as increase in cell viability preincubated for 24 hrs followed by H2O2 addition and measured after 4 hrs by MTT assay; type: functional, cell-based; settings: HBMEC-2; how it was run: as §1

Structure (SMILES)	EC50 (SH-SY5Y)	EC50 [1]
COc1cc(CNC(=O)/C=C/c2ccccc2OCc2nc(C)c(C)nc2C)ccc1OCc1nc(C)c(C)nc1C	6.28 µM	15.1 µM
COc1cc(CNC(=O)/C=C/c2ccccc2OC)ccc1O	5.98 µM	6.48 µM
COc1cc(CNC(=O)/C=C/c2ccccc2O)ccc1OCc1nc(C)c(C)nc1C	5.3 µM	6.07 µM
CC1=NN(c2ccccc2)C(=O)C1 [EDARAVONE]	3.75 µM	4.61 µM
COc1cc(CNC(=O)/C=C/c2ccc(O)cc2)ccc1O	6 µM	8.04 µM
COc1cc(CNC(=O)/C=C/c2cccc(OC)c2OC)ccc1O	5.49 µM	13.1 µM
COc1cc(CNC(=O)/C=C/c2ccc(OC)c(OCc3nc(C)c(C)nc3C)c2)ccc1O	9.25 µM	9.3 µM
COc1cc(CNC(=O)/C=C/c2ccc(OC)c(OC)c2)ccc1O	11 µM	8.85 µM
COc1cc(CNC(=O)/C=C/c2cccc(O)c2)ccc1O	8.62 µM	5.75 µM
COc1cc(CNC(=O)CCCC/C=C/C(C)C)ccc1O [CAPSAICIN]	14 µM	16.4 µM
COc1cc(CNC(=O)/C=C/c2cccc(OC)c2OC)ccc1OCc1nc(C)c(C)nc1C	7.15 µM	6.31 µM
COc1cc(CNC(=O)/C=C/c2ccc(OCc3nc(C)c(C)nc3C)cc2)ccc1OCc1nc(C)c(C)nc1C	7.77 µM	21.4 µM
Cc1nc(C)c(C)nc1C [LIGUSTRAZINE]	17.6 µM	15.2 µM
COc1ccccc1/C=C/C(=O)NCc1ccc(OCc2nc(C)c(C)nc2C)c(OC)c1	7.15 µM	12 µM
COc1ccc(/C=C/C(=O)NCc2ccc(OCc3nc(C)c(C)nc3C)c(OC)c2)cc1O	8.56 µM	13.5 µM
COc1ccc(/C=C/C(=O)NCc2ccc(O)c(OC)c2)cc1	11.4 µM	10.4 µM
COc1cc(CNC(=O)/C=C/c2cc(OC)c(OC)c(OC)c2)ccc1OCc1nc(C)c(C)nc1C	11.5 µM	3.55 µM
COc1cc(CNC(=O)/C=C/c2ccc(OCc3nc(C)c(C)nc3C)cc2)ccc1O	5.37 µM	12.5 µM
COc1cc(CNC(=O)/C=C/c2ccc(OCc3nc(C)c(C)nc3C)c(OC)c2)ccc1O	10.2 µM	11.6 µM
COc1cc(CNC(=O)/C=C/c2ccc(OC)c(OCc3nc(C)c(C)nc3C)c2)ccc1OCc1nc(C)c(C)nc1C	11.6 µM	14.6 µM
COc1ccc(OC)c(/C=C/C(=O)NCc2ccc(O)c(OC)c2)c1	9.5 µM	10.5 µM
COc1cc(CNC(=O)/C=C/c2ccccc2)ccc1OCc1nc(C)c(C)nc1C	7.31 µM	4.99 µM

Structure (SMILES)	EC50 (SH-SY5Y)	EC50 [1]
COc1cc(CNC(=O)/C=C/c2ccccc2)ccc1O	3.66 µM	9.8 µM
COc1cc(CNC(=O)/C=C/c2ccccc2O)ccc1O	9.76 µM	7.46 µM
COc1ccc(OC)c(/C=C/C(=O)NCc2ccc(OCc3nc(C)c(C)nc3C)c(OC)c2)c1	11 µM	11.8 µM
COc1ccc(/C=C/C(=O)NCc2ccc(OCc3nc(C)c(C)nc3C)c(OC)c2)cc1	5.05 µM	6.56 µM
COc1cc(CNC(=O)/C=C/c2cc(OC)c(OC)c(OC)c2)ccc1O	5.91 µM	2.59 µM
COc1cc(CNC(=O)/C=C/c2ccccc2OCc2nc(C)c(C)nc2C)ccc1O	12 µM	6.65 µM
COc1cc(CNC(=O)/C=C/c2ccc(O)cc2)ccc1OCc1nc(C)c(C)nc1C	3.74 µM	6.23 µM
COc1cc(/C=C/C(=O)NCc2ccc(O)c(OC)c2)cc(OC)c1	4.86 µM	7.81 µM
COc1cc(CNC(=O)/C=C/c2cccc(OCc3nc(C)c(C)nc3C)c2)ccc1O	8.09 µM	10.6 µM
COc1cc(/C=C/C(=O)NCc2ccc(OCc3nc(C)c(C)nc3C)c(OC)c2)ccc1O	13.4 µM	5.81 µM
COc1cc(/C=C/C(=O)NCc2ccc(OCc3nc(C)c(C)nc3C)c(OC)c2)ccc1OCc1nc(C)c(C)nc1C	11.1 µM	14.5 µM
COc1cccc(/C=C/C(=O)NCc2ccc(O)c(OC)c2)c1	5.24 µM	7.11 µM
COc1ccc(/C=C/C(=O)NCc2ccc(OCc3nc(C)c(C)nc3C)c(OC)c2)cc1OC	4.47 µM	15.8 µM
COc1cc(CNC(=O)/C=C/c2cccc(O)c2)ccc1OCc1nc(C)c(C)nc1C	3.68 µM	6.17 µM
COc1ccc(/C=C/C(=O)NCc2ccc(O)c(OC)c2)cc1O	7.85 µM	11.8 µM
COc1cc(OC)c(OC)cc1/C=C/C(=O)NCc1ccc(OCc2nc(C)c(C)nc2C)c(OC)c1	3.62 µM	12.5 µM
COc1cc(CNC(=O)/C=C/c2ccc(OC)c(OC)c2OC)ccc1OCc1nc(C)c(C)nc1C	3.84 µM	18.1 µM
COc1cc(/C=C/C(=O)NCc2ccc(OCc3nc(C)c(C)nc3C)c(OC)c2)cc(OC)c1	8.66 µM	12.9 µM
COc1cc(CNC(=O)/C=C/c2cccc(OCc3nc(C)c(C)nc3C)c2)ccc1OCc1nc(C)c(C)nc1C	8.7 µM	12.8 µM
COc1cc(/C=C/C(=O)NCc2ccc(O)c(OC)c2)ccc1O	9.3 µM	6.34 µM
COc1cccc(/C=C/C(=O)NCc2ccc(OCc3nc(C)c(C)nc3C)c(OC)c2)c1	4.32 µM	9.87 µM
COc1cc(CNC(=O)/C=C/c2ccc(OC)c(OC)c2OC)ccc1O	7.45 µM	4.82 µM
